Measurements: paper PMC2926617 (Nucleic Acids Research, 2010)
“Also recorded” adds a separate entry of the source.

B1: R27A variant of whole CarH (protein)
chain: MAERTYRINIAAELAGVRVELIRAWEARYGVLTPRRTPAGYRAYTDRDVAVLKQLKRLTDEGVAISEAAKLLPQLMEGLEAEVAGRGASQDARPHAETWRESMLAATQAYDQPRVSDVLDEVLAALPPLKAFDEVLAPLLCDVGERWESGTLTVAQEHLVSQMVRARLVSLLHAAPLGRHRHGVLACFPEEEHEMGLLGAALRLRHLGVRVTLLGQRVPAEDLGRAVLALRPDFVGLSTVASRSAEDFEDTLTRLRQALPRGLPVWVGGAAARSHQAVCERLAVHVFQGEEDWDRLAGT
B2: CarANt: the highly basic and autonomously folded N-terminal DNA-binding domain of CarA (protein)
chain: MTLRIRTIARMTGIREATLRAWERRYGFPRPLRSEGNNYRVYSREEVEAVRRVARLIQEEGLSVSEAIAQVKTEPPRE
modifications: left off: H6, end not stated, cleaved

Key:
CarS [1] = molecular target: T1, CarS (Myxococcus xanthus, UniProt Q06911); test: Yeast two-hybrid interaction with CarS; format: cell-based; conditions: not shown
T1 sequence (Q06911 1-111): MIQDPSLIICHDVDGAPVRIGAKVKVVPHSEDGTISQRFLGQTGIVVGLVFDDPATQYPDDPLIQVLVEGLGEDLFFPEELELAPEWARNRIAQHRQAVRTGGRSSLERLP
Procedure, shortened: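 Yeast EGY48 carrying lacZ reporter pSH18-34 was cotransformed (lithium acetate) with LexA–CarA and B42–CarS or variant fusions. Equal-density cultures were spotted on galactose or glucose (basal fusion expression) plates with leucine, grown 1 day at 30°C, then overlaid with X-Gal agarose for 2–3 h (Gal) or ≥7 h (Glu). Interaction was scored by blue colour; single-hybrid cells served as controls.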

CarS(D52A/D53A) = test: ITC titration with CarS; format: binding, Myxococcus xanthus; conditions: pH 7.5
Procedure, shortened: (§1)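 ITC in 100 mM NaCl, 50 mM phosphate pH 7.5, 2 mM β-mercaptoethanol, 0.05% sodium azide; samples were dialysed or dissolved in this buffer and degassed. Cell held 20 µM CarANt or peptide, titrated with 30 injections of 0.22 mM CarS variant, stirring 300 rpm. Heat of dilution was subtracted using buffer controls. Data were fit to a single-site model; at least two independent titrations.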

CarS1 [2] = molecular target: T2, CarS1 (Myxococcus xanthus, UniProt Q06911); test: Far-UV CD spectroscopy with CarS1; conditions: 1:1 molar ratio with CarS1, 25°C, 100 mM KF, 7.5 mM phosphate pH 7.5
T2 sequence (Q06911 1-86): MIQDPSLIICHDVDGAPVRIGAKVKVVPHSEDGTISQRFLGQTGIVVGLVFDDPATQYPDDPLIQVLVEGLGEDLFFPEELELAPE
Procedure, shortened: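 Far-UV CD at 25°C, 10–20 µM samples in 100 mM KF, 7.5 mM phosphate pH 7.5, three scans averaged, 0.2-nm steps. Peptide (18 µM) or CarANt (11 µM) was measured alone and mixed 1:1 with CarS1. The read-out was molar ellipticity difference between the mixture and CarS1 alone.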

CarS [3] = molecular target: T1, CarS; test: Far-UV CD spectroscopy with CarS; conditions: 25°C, 100 mM KF, 7.5 mM phosphate pH 7.5
Procedure, shortened: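 Far-UV CD was recorded at 25°C in 0.2-nm steps (adaptive sampling) with 2-nm slit width, averaging three scans. Samples were 10–20 µM protein, peptide or 1:1 mixture in 100 mM KF, 7.5 mM phosphate pH 7.5. The instrument was calibrated with (+)-10-camphorsulfonic acid.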

CarS(F77A) = test: ITC titration with CarS; format: binding, Myxococcus xanthus; conditions: pH 7.5
Procedure, shortened: as §1

[4] = Analytical gel filtration of pure proteins; format: physicochemical; conditions: Superdex200, 50 mM phosphate pH 7.5, 2 mM β-mercaptoethanol
Procedure, shortened: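 Superdex200 analytical size-exclusion HPLC in 50 mM phosphate pH 7.5, 2 mM β-mercaptoethanol and the required NaCl. Samples were 10–50 µM pure protein, or CarNt or CarHNt mixed with CarS or variant at equivalent concentrations. Flow was 0.4 ml/min with detection at 280, 235 and 220 nm. Peak fractions were identified by SDS–PAGE. Mr was taken from elution volume via log Mr = 7.64 – 0.209 Ve.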

CarS [5] = molecular target: T1, CarS; test: ITC titration with CarS; format: binding; conditions: ITC
CarS1 [6] = molecular target: T2, CarS1; test: NMR chemical shift mapping on labeled H6CarS1; format: binding; conditions: ^15N, ^13C-H6CarS1 0.10–0.25 mM titrated with unlabeled CarANt, P01 or P02, 25°C or 45°C

Row | Molecule | Two-hybrid interaction with CarS (CarS [1]) | ITC heat change / binding (CarS(D52A/D53A)) | Far-UV CD change / helix content in presence of CarS1 (CarS1 [2]) | Far-UV CD change in presence of CarS (CarS [3]) | ITC heat change / binding (CarS(F77A)) | Apparent Mr of pure protein [4] | KD relative to P01 and P02 (CarS [5]) | N (binding stoichiometry) (CarS [5]; CarS, 25 °C, pH 7.5, 100 mM NaCl, 50 mM phosphate, 2 mM β-mercaptoethanol, 0.05% sodium azide, 20 µM CarANt or peptide titrated with 0.22 mM CarS, average of at least two independent titrations) | ΔH (CarS [5]; CarS, 25 °C, pH 7.5, 100 mM NaCl, 50 mM phosphate, average of at least two independent titrations) | Kd (CarS [5]; CarS, 25 °C, pH 7.5, 100 mM NaCl, 50 mM phosphate, single-site binding model, average of at least two independent titrations) | Chemical shift perturbations of labeled H6CarS1 (CarS1 [6])
1 | B1 | lack of interaction with CarS |  |  |  |  |  |  |  |  |  | 
2 | B2 |  | could not be detected; also recorded: ^aHeat changes were negligible or undetected for the following titrations: (i) CarANt or P01 with CarS(F77A) or CarS(D52A/D53A); (ii) P03 with CarS or CarS1; (iii) TtP01 with CarS (for details on peptides P01, P02, P03, CHP01 and TtP01, see Figures 3A and 4A, and text) | no significant change | in a manner similar to CarS1 | could not be detected; also recorded: ^aHeat changes were negligible or undetected for the following titrations: (i) CarANt or P01 with CarS(F77A) or CarS(D52A/D53A); (ii) P03 with CarS or CarS1; (iii) TtP01 with CarS (for details on peptides P01, P02, P03, CHP01 and TtP01, see Figures 3A and 4A, and text) | 9.6 kDa | over an order of magnitude lower | 0.94 ± 0.01 | −9.24 ± 0.02 kcalmol^−1 | ~10 nM | significant perturbations for the methyl cross-peaks of V26, L63, L75, L81 (Figure 1C) and I64
